Laboratory results from ChEMBL document CHEMBL1125812, “Synthesis of two cyclopentenyl-3-deazapyrimidine carbocyclic nucleosides related to cytidine and uridine” (1991).

Columns and labels:
Assay type in all cases: functional
Conditions in all cases: Mus musculus
L1210 [1] = assay: Compound was evaluated for the ability to inhibit L1210 tumor cell growth a concentration of 1 uM
In short: (§1)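 L1210 cells seeded at 0.15 × 10^5 cells/mL in Fisher's medium with 10% heat-inactivated horse serum. Drug exposure was continuous for 48 h, and cell number was counted with a Coulter counter. Percent inhibition was calculated relative to untreated control cultures, which reached 4.5 × 10^5 cells/mL.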

L1210 [2] = assay: Compound was evaluated for the ability to inhibit L1210 tumor cell growth a concentration of 10 uM; in short: as §1
L1210 [3] = assay: Compound was evaluated for the ability to inhibit L1210 tumor cell growth a concentration of 100 uM; in short: as §1
L1210 [4] = assay: Compound was evaluated for the ability to inhibit L1210 tumor cell growth a concentration of 1000 uM; in short: as §1

| Structure (SMILES) | inhibition at 1 µM (L1210 [1]) [%] | inhibition at 10 µM (L1210 [2]) [%] | inhibition at 100 µM (L1210 [3]) [%] | inhibition at 1000 µM (L1210 [4]) [%] |
| --- | --- | --- | --- | --- |
| Nc1ccn([C@@H]2C=C(CO)[C@@H](O)[C@H]2O)c(=O)n1 | 93 | 93 | 93 | – |
| Nc1ccn([C@@H]2C=C(CO)[C@@H](O)[C@H]2O)c(=O)c1 | 0 | 0 | 0 | 15 |
| O=c1cc(O)ccn1[C@@H]1C=C(CO)[C@@H](O)[C@H]1O | 8 | 45 | 66 | 75 |
